Active and inactive are the calls of the source. No cut-off for these calls is given here.
How the values were obtained:
Bel-7402 [1] = test: Induction of apoptosis in human Bel7402 cells assessed as necrotic cells at 0.90 uM after 48 hrs by Annexin V-FITC/propidium iodide staining based flow cytometry (reference value: 0.01%); type: functional
Outline: (§1)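 Bel-7402 cells in 6-well plates treated with 0, 0.45, 0.90 or 1.80 μM, washed twice with PBS and resuspended in annexin V binding buffer. Stained with annexin V-FITC and PI for 15 min at room temperature in the dark, then analysed by flow cytometry. Methods state 24 h exposure; the figure legend states 48 h.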

Bel-7402 [2] = test: Induction of apoptosis in human Bel7402 cells assessed as increase in cleaved caspase-3 expression at 0.90 to 1.80 uM after 48 hrs by Western blot analysis; type: functional, cell-based
Bel-7402 [3] = test: Induction of apoptosis in human Bel7402 cells assessed as reduction in Bcl-xl expression at 0.90 to 1.80 uM after 48 hrs by Western blot analysis; type: functional, cell-based
Bel-7402 [4] = test: Induction of apoptosis in human Bel7402 cells assessed as increase in cytochrome C expression at 0.90 to 1.80 uM after 48 hrs by Western blot analysis; type: functional, cell-based
Bel-7402 [5] = test: Cell cycle arrest in human Bel7402 cells assessed as accumulation of cells at G1 phase after 48 hrs by propidium iodide/RNase staining based flow cytometric analysis; type: functional
Bel-7402 [6] = test: Induction of mitochondrial membrane potential loss in human Bel7402 cells assessed as cell population with intact mitochondrial membrane potential at 1.80 uM after 48 hrs by JC1 staining-based flow cytometry analysis (reference value: 98.67%); type: functional
Outline: (§2)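 Bel-7402 cells in 6-well plates exposed for 48 h to 0, 0.45, 0.90 or 1.80 μM, DMSO as vehicle. Washed with PBS and stained with JC-1 at room temperature in the dark. Cells with collapsed membrane potential counted by flow cytometry.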

[7] = Induction of H2S generation in PBS containing Na2S and MB+ cocktail in presence of TCEP/L-cysteine measured at 15 to 20 mins after 20 mins compound incubation by methylene blue dye based UV-Vis spectrophotometric method; type: functional
Outline: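 Na2S standards (5–150 μM) in sodium phosphate buffer reacted 20 min at room temperature with methylene blue cocktail (FeCl3/HCl, N,N-dimethyl-1,4-phenylenediamine/HCl, Zn(OAc)2) to build a 670 nm calibration curve. Compounds from 40 mM THF stock added to phosphate buffer with 1 mM TCEP or L-cysteine. Aliquots taken into the cocktail at set times, incubated 20 min, read at 670 nm. Mean of three experiments.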

Bel-7402 [8] = test: Induction of apoptosis in human Bel7402 cells assessed as necrotic cells at 1.80 uM after 48 hrs by Annexin V-FITC/propidium iodide staining based flow cytometry (reference value: 0.01%); type: functional; outline: as §1
Bel-7402 [9] = test: Induction of apoptosis in human Bel7402 cells assessed as early apoptotic cells at 0.45 uM after 48 hrs by Annexin V-FITC/propidium iodide staining based flow cytometry (reference value: 2.09%); type: functional; outline: as §1
Bel-7402 [10] = test: Induction of mitochondrial membrane potential depolarization in human Bel7402 cells after 48 hrs by JC1 staining-based flow cytometry analysis; type: functional, cell-based; outline: as §2
A549 = test: Antiproliferative activity against human A549 cells assessed as reduction in cell viability after 72 hrs by MTT assay; type: functional, cell-based; settings: A549, 72 h
Outline: (§3)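 MTT assay over 72 h, compounds at 64, 16, 4, 1, 0.25, 0.0625 and 0.015625 μM. MTT solution (5 mg/mL) and DMSO added afterwards, 10 min at room temperature, absorbance read at 490 nm. IC50 calculated as the mean ± SD of three independent experiments.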

Bel-7402 [11] = test: Induction of apoptosis in human Bel7402 cells assessed as increase in cleaved PARP expression at 0.45 to 1.80 uM after 48 hrs by Western blot analysis; type: functional, cell-based
PBMC = test: Cytotoxicity against human PBMC assessed as reduction in cell viability after 72 hrs by MTT assay; type: cell-based; outline: as §3
Bel-7402 [12] = test: Induction of apoptosis in human Bel7402 cells assessed as reduction in PARP expression at 0.45 to 1.80 uM after 48 hrs by Western blot analysis; type: functional, cell-based
Bel-7402 [13] = test: Induction of apoptosis in human Bel7402 cells assessed as reduction in procaspase-3 expression at 0.90 to 1.80 uM after 48 hrs by Western blot analysis; type: functional, cell-based
Bel-7402 [14] = test: Cell cycle arrest in human Bel7402 cells assessed as accumulation of cells at G2 phase at 0.45 uM after 48 hrs by propidium iodide/RNase staining based flow cytometric analysis (reference value: 29.97%); type: functional
Bel-7402 [15] = test: Cell cycle arrest in human Bel7402 cells assessed as accumulation of cells at S phase at 1.80 uM after 48 hrs by propidium iodide/RNase staining based flow cytometric analysis (reference value: 39.09%); type: functional
Bel-7402 [16] = test: Induction of apoptosis in human Bel7402 cells assessed as late apoptotic cells at 0.45 uM after 48 hrs by Annexin V-FITC/propidium iodide staining based flow cytometry (reference value: 0.68%); type: functional; outline: as §1
Bel-7402 [17] = test: Induction of apoptosis in human Bel7402 cells assessed as early apoptotic cells at 1.80 uM after 48 hrs by Annexin V-FITC/propidium iodide staining based flow cytometry (reference value: 2.09%); type: functional; outline: as §1
Bel-7402 [18] = test: Induction of apoptosis in human Bel7402 cells assessed as necrotic cells at 0.45 uM after 48 hrs by Annexin V-FITC/propidium iodide staining based flow cytometry (reference value: 0.01%); type: functional; outline: as §1
Bel-7402 [19] = test: Cell cycle arrest in human Bel7402 cells assessed as accumulation of cells at G1 phase at 1.80 uM after 48 hrs by propidium iodide/RNase staining based flow cytometric analysis (reference value: 30.95%); type: functional
Bel-7402 [20] = test: Cell cycle arrest in human Bel7402 cells assessed as accumulation of cells at S phase at 0.90 uM after 48 hrs by propidium iodide/RNase staining based flow cytometric analysis (reference value: 39.09%); type: functional
Bel-7402 [21] = test: Induction of apoptosis in human Bel7402 cells assessed as viable cells at 1.80 uM after 48 hrs by Annexin V-FITC/propidium iodide staining based flow cytometry (reference value: 97.22%); type: functional; settings: Bel-7402, 48 h, read-out: Activity; outline: as §1
Bel-7402 [22] = test: Induction of apoptosis in human Bel7402 cells assessed as viable cells at 0.45 uM after 48 hrs by Annexin V-FITC/propidium iodide staining based flow cytometry (reference value: 97.22%); type: functional; settings: Bel-7402, 48 h, read-out: Activity; outline: as §1
Bel-7402 [23] = test: Induction of apoptosis in human Bel7402 cells assessed as late apoptotic cells at 1.80 uM after 48 hrs by Annexin V-FITC/propidium iodide staining based flow cytometry (reference value: 0.68%); type: functional; outline: as §1
Bel-7402 [24] = test: Induction of morphological changes in human Bel7402 cells assessed as nuclear fragmentation at 0.45 to 1.80 uM after 48 hrs by Hoechst 33258 staining-based fluorescent microscopic analysis; type: functional, cell-based
Outline: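 Bel-7402 cells cultured 24 h in 6-well plates at 37 °C, then exposed 48 h to 0, 0.45, 0.90 or 1.80 μM. Harvested by mild trypsinization and washed twice with PBS. Stained with Hoechst 33258 (2 mg/mL) for 15 min at room temperature in the dark, washed, and viewed by fluorescence microscopy.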

With `C=C1C(=O)[C@@]23C(=O)OC[C@]4(C(=O)CCC(C)(C)[C@H]4C=O)[C@@H]2CC[C@@H]1[C@H]3OC(=O)CCCC(=O)Oc1ccc(-c2cc(=S)ss2)cc1` the Activity (Bel-7402 [1]) was 0.06%, the Activity (Bel-7402 [2]) was “Active” and the Activity (Bel-7402 [3]) was “Active”. For the same compound, the Activity (Bel-7402 [4]) was “Active”, the Activity (Bel-7402 [5]) was “Dose-dependent effect” and the Activity (Bel-7402 [6]) was 41.23%. For the same compound, the Activity [7] was “Active”, the Activity (Bel-7402 [8]) was 1.05% and the Activity (Bel-7402 [9]) was 9.92%. For the same compound, the Activity (Bel-7402 [10]) was “Dose-dependent effect”, the IC50 (A549) was 5.21 µM and the Activity (Bel-7402 [11]) was “Active”. The IC50 (PBMC) was 19.9 µM, the Activity (Bel-7402 [12]) was “Active” and the Activity (Bel-7402 [13]) was “Active”. The Activity (Bel-7402 [14]) was 22.21%, the Activity (Bel-7402 [15]) was 34.52% and the Activity (Bel-7402 [16]) was 7.73%. The Activity (Bel-7402 [17]) was 18.68%, the Activity (Bel-7402 [18]) was 0.11% and the Activity (Bel-7402 [19]) was 49.56%. For the same compound, the Activity (Bel-7402 [20]) was 37.9%, the viability at 1.8 µM (Bel-7402 [21]) was 43.6% and the viability at 0.45 µM (Bel-7402 [22]) was 82.2%. The Activity (Bel-7402 [23]) was 36.64% and the Activity (Bel-7402 [24]) was “Active”.

— ChEMBL document CHEMBL4364267, “Hydrogen sulfide donating ent-kaurane and spirolactone-type 6,7-seco-ent-kaurane derivatives: Design, synthesis and antiproliferative properties” (Eur J Med Chem, 2019)
